Assay [1] concerns the target Voltage-dependent T-type calcium channel subunit alpha-1H (Homo sapiens) (UniProt O95180). Briefly: In vitro inhibitory effect on alpha-1H T-type [Ca2+] channels expressed in Xenopus oocytes at 100 uM. The format is functional, cell-based. Conditions: Oocyte. An outline of the steps:
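Preliminary screen at 100 µM on α1H T-type Ca2+ channels expressed in Xenopus oocytes, recorded by two-electrode voltage clamp. Output is percent inhibition of current.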

The target in assay [2] is T1, Voltage-dependent T-type calcium channel subunit alpha-1G (Homo sapiens, UniProt O43497). Briefly: In vitro inhibition of alpha-1G T-type [Ca2+] channels expressed in HEK293 cells at 10 uM. Type of assay: functional, cell-based. The gist of the method: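 Whole-cell patch clamp on HEK293 cells expressing α1G T-type Ca2+ channels, test compound at 10 µM. Percent inhibition of T-type current reported as mean ± SEM from repeated runs (n ≥ 3).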

Assay [3] concerns the target Voltage-dependent N-type calcium channel subunit alpha-1B (Homo sapiens) (UniProt Q00975). The assay can be described thus: Inhibition of HVA N-type [Ca2+] channels of major pelvic ganglion (MPG) neurons at 10 uM. Type of assay: functional. An outline of the steps:
(§1)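 Major pelvic ganglion (MPG) neurons, compound at 10 µM. Percent inhibition measured for both LVA (T-type) and HVA (N-type) Ca2+ currents, as part of an ion-channel selectivity screen that also covered Na+ channels.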

The nature of assay [4]: Inhibition of LVA T-type [Ca2+] channels of major pelvic ganglion (MPG) neurons at 10 uM. The format is functional. An outline of the steps:
as §1

Assay [5] has as its target T1, Voltage-dependent T-type calcium channel subunit alpha-1G. Briefly: Concentration of the compounds required for inhibition of HEK293 cells (alpha1G T-type). The format is functional, cell-based.
For assay [6] the target is unchanged. Briefly: In vitro inhibition of alpha-1G T-type [Ca2+] channels expressed in HEK293 cells. The format is functional, cell-based. The gist of the method:
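α1G T-type Ca2+ currents recorded in HEK293 cells by whole-cell patch clamp. IC50 is the molar concentration giving 50% inhibition of α1G current, obtained by fitting raw data to dose–response curves.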

T1 sequence (O43497 whole entry): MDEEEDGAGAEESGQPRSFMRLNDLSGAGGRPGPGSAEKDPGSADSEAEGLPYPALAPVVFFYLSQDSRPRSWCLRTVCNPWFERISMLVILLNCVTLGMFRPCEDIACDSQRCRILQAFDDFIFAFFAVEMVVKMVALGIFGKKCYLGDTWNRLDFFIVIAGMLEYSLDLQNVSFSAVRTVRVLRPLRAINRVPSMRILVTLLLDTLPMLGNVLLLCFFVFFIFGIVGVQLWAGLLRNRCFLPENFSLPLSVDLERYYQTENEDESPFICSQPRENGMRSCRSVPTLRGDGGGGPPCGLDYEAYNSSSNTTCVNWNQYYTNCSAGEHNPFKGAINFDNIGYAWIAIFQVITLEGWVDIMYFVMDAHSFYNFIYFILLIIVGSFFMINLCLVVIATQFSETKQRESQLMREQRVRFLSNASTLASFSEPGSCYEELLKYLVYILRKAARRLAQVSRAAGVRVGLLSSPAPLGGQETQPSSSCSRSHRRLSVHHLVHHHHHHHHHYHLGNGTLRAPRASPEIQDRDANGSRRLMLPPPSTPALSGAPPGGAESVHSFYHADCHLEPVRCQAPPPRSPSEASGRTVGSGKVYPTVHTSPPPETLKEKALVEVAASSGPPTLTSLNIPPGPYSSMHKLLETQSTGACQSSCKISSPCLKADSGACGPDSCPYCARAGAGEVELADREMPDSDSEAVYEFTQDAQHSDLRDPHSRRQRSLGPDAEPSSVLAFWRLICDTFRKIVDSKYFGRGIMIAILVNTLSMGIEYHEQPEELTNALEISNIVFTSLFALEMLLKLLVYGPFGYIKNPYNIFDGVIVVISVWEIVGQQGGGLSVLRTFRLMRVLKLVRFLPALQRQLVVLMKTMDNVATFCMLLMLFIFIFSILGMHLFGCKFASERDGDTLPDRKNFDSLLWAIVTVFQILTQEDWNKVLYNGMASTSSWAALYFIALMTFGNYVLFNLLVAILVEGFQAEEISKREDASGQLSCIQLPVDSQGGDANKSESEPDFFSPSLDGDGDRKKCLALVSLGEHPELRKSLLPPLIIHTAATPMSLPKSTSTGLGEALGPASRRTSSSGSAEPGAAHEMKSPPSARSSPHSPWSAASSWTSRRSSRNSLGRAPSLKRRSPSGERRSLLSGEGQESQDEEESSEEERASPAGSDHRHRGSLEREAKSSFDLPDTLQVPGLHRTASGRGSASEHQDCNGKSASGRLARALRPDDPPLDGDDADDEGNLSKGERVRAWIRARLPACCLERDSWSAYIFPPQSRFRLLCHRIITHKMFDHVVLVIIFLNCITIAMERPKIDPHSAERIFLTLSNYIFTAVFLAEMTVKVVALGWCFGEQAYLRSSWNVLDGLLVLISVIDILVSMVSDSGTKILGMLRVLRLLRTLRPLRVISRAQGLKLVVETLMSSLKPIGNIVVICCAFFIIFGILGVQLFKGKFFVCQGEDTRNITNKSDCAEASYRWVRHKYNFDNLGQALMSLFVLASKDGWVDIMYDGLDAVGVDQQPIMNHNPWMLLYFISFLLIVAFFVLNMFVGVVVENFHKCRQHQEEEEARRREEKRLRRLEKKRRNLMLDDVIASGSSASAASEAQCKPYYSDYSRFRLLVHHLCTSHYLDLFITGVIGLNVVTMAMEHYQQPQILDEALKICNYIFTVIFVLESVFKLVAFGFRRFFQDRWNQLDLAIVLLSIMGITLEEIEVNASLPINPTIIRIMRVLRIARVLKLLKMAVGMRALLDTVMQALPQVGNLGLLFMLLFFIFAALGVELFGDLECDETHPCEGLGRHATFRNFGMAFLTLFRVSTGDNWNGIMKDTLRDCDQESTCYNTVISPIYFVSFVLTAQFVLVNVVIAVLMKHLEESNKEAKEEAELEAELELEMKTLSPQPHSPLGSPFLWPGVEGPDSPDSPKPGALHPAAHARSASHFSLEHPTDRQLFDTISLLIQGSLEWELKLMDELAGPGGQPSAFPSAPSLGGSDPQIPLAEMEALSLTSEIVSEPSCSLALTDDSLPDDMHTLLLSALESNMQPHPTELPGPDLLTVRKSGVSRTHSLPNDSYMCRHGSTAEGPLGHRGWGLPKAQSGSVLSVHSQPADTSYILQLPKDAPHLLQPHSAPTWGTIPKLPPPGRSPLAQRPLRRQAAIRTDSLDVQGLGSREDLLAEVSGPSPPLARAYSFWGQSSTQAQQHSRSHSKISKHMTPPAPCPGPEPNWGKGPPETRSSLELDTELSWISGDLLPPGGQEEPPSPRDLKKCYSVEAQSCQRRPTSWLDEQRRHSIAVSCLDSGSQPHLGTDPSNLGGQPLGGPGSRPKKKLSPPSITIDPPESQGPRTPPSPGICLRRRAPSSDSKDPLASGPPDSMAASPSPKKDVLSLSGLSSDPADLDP
Voltage-dependent T-type calcium channel subunit alpha-1H (Homo sapiens), sequence (O95180 whole entry): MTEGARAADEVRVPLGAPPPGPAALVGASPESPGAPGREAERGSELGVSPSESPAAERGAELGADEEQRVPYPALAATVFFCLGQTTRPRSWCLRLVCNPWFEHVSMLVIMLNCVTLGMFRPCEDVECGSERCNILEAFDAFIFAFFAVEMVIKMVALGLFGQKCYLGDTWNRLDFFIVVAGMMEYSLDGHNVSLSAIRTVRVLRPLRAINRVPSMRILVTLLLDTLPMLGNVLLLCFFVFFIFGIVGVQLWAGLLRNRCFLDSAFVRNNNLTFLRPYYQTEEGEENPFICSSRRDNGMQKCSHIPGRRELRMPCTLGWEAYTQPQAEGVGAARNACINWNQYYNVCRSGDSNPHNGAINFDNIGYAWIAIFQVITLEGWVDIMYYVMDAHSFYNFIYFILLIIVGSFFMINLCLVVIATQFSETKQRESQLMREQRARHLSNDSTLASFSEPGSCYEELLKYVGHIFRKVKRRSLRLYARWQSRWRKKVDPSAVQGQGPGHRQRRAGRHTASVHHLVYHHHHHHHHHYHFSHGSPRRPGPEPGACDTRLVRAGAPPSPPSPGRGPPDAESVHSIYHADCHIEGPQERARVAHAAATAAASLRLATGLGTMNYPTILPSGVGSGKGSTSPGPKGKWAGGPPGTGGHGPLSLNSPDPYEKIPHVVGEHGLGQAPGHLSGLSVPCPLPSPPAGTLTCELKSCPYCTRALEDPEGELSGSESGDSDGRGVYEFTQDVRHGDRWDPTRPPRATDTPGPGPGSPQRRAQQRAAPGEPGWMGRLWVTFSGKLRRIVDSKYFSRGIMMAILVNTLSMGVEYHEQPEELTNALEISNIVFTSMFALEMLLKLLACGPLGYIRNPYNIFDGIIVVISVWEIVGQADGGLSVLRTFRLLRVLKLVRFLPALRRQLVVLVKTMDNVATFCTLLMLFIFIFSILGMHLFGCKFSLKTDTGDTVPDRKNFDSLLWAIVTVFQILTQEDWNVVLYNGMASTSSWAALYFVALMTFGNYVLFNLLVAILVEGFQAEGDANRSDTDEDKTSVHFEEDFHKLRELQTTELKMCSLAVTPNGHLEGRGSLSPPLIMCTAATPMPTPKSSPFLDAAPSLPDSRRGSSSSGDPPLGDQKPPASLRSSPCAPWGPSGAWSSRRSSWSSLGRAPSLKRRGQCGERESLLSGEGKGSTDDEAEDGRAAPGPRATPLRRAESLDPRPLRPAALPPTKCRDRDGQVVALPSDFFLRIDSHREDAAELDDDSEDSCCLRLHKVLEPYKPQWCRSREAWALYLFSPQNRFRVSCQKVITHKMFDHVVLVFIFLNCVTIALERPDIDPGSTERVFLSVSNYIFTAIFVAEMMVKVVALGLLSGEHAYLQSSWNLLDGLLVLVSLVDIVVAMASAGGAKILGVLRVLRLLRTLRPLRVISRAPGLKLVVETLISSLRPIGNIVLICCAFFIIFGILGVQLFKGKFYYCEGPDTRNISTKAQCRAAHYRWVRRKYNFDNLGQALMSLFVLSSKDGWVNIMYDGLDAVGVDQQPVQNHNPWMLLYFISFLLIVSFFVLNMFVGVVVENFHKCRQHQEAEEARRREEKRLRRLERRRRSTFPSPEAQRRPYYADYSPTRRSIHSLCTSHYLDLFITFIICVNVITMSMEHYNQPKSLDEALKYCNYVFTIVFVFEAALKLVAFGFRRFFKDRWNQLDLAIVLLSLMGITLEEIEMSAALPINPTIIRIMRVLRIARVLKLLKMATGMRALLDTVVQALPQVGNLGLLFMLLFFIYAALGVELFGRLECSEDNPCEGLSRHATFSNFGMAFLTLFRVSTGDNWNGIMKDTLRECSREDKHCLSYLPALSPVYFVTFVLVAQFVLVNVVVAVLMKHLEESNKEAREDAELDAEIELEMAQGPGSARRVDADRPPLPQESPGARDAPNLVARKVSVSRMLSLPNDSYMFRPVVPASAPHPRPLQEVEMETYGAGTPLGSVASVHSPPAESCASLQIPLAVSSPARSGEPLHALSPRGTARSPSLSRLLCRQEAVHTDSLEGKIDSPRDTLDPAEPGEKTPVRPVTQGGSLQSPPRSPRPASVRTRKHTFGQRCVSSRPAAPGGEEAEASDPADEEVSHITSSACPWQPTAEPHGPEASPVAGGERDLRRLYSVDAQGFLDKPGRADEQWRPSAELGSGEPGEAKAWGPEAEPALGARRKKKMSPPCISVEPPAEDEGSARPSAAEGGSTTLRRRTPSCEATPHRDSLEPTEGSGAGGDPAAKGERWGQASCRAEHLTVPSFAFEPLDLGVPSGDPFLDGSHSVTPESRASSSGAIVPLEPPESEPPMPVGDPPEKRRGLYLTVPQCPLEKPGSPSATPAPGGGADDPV

The inhibition is the share of the control response that was lost under treatment. For `COCC(=O)O[C@]1(CCN(C)CCCc2nc3ccccc3[nH]2)CCc2cc(F)ccc2[C@@H]1C(C)C`, the inhibition in assay [1] came to 86%; in assay [2], 95.9%.
As for `O=C(CC1c2ccccc2N=C(N2CCOCC2)N1c1ccccc1)OCc1ccccc1` (stereo unspecified), in assay [1], the inhibition turned out to be 20.9%.
Still for that read-out and setting: to `O=C(CC1c2ccccc2N=C(c2ccccc2)N1c1ccccc1)OCc1ccccc1` (stereo unspecified) belongs 14.2%.
Regarding `COC(=O)CC1c2ccccc2N=C(N2CCN(C)CC2)N1C1CCCCC1` (stereo unspecified), in assay [1], the inhibition came to 3%.
As to `COC(=O)CC1c2ccccc2N=C(N2CCN(C)CC2)N1C(C)C` (stereo unspecified), in assay [1], the inhibition came to 0%.
Take `O=C(CC1c2ccccc2N=C(c2ccccc2)N1c1ccccc1)NCc1ccccc1` (stereo unspecified): the inhibition in assay [1] stood at 14.8%.
What is called IC50 is the concentration at which inhibition is half-maximal. Turning to `Cc1ccc(S(=O)(=O)Nc2ccc(CNC(=O)CC3c4ccccc4N=C(N4CCCCC4)N3c3ccccc3)cc2)cc1` (stereo unspecified), the inhibition in assay [1] is 84.7%; in assay [3] it was 38.7%; in assay [2], 89.9%. The same molecule yielded an inhibition at 10 µM in assay [4] of 29%. Further, the IC50 in assay [5] came out at 0.25 µM.
Take `O=C(CC1c2ccccc2N=C(N2CCOCC2)N1c1ccccc1)NCc1ccccc1` (stereo unspecified): the inhibition in assay [1] amounted to 63.8%; in assay [2], 40.5%. In addition, the IC50 in assay [5] is 21.6 µM.
`COC(=O)CC1c2ccccc2N=C(c2ccccc2)N1c1ccccc1` (stereo unspecified): the inhibition came to 51.5% in assay [1] and 50% in assay [6]. Moreover, in assay [5], the half-inhibitory concentration (IC50) was 10.7 µM.
Regarding `COC(=O)CC1c2ccccc2N=C(N2CCN(C)CC2)N1c1ccccc1` (stereo unspecified), in assay [1], the inhibition came to 15%.
Regarding `CN1CCN(C2=Nc3ccccc3C(CC(=O)NCc3ccccc3)N2c2ccccc2)CC1` (stereo unspecified), the inhibition in assay [1] came to 70.3%; in assay [2], 29%. Further, the IC50 in assay [5] was 35.8 µM.
As for `O=C(O)CC1c2ccccc2N=C(N2CCCCC2)N1c1ccccc1` (stereo unspecified), the inhibition in assay [1] turned out to be 8%.
Regarding `COC(=O)CC1c2ccccc2N=C(N2CCOCC2)N1C1CCCCC1` (stereo unspecified), the inhibition in assay [1] stood at 12.2%.
`Nc1ccc(CNC(=O)CC2c3ccccc3N=C(N3CCCCC3)N2c2ccccc2)cc1` (stereo unspecified): the values for the inhibition in assay [1], in assay [3] and in assay [2] were 66.8%, 18.4% and 43.5%, respectively. The same molecule registered an inhibition at 10 µM in assay [4] of 4.7%. The 50% inhibitory concentration (IC50) in assay [5] is 14.4 µM.
The like results for `O=C(CC1c2ccccc2N=C(N2CCCCC2)N1c1ccccc1)NCc1ccc([N+](=O)[O-])cc1` (stereo unspecified) were, in that order, 91.9%, 32.2%, 92.3%, 37.7% and 2.5 µM.
For the molecule `O=C(O)CC1c2ccccc2N=C(N2CCOCC2)N1c1ccccc1` (stereo unspecified), the inhibition in assay [1] was 9%.
On to `COC(=O)CC1c2ccccc2N=C(N2CCOCC2)N1C(C)C` (stereo unspecified), for which the inhibition in assay [1] came to 0%.
Regarding `O=C(O)CC1c2ccccc2N=C(c2ccccc2)N1c1ccccc1` (stereo unspecified), the inhibition in assay [1] turned out to be 7.2%.
As to `O=C(CC1c2ccccc2N=C(N2CCCCC2)N1c1ccccc1)NCc1ccccc1` (stereo unspecified), the inhibition in assay [1] was 77%; in assay [3], 12%; in assay [2], 90.1%. In assay [4], this molecule returned an inhibition at 10 µM of 76%. In assay [5], the concentration for half-maximal inhibition (IC50) turned out to be 0.9 µM.
As to `O=C(CC1c2ccccc2N=C(N2CCCCC2)N1c1ccccc1)NCc1ccc(NS(=O)(=O)c2ccc(F)cc2)cc1` (stereo unspecified), the figures for the inhibition in assay [1], in assay [3] and in assay [2] were 80.5%, 50.8% and 89%, respectively. The molecule also displayed an inhibition at 10 µM in assay [4] of 49.6%. Also, the half-maximal inhibitory concentration (IC50) in assay [5] is 0.2 µM.
Take `COC(=O)CC1c2ccccc2N=C(N2CCCCC2)N1C(C)C` (stereo unspecified): in assay [1], the inhibition worked out at 8%.
Same read-out and setting: to `O=C(CC1c2ccccc2N=C(N2CCCCC2)N1c1ccccc1)OCc1ccccc1` (stereo unspecified) belongs 15.6%; to `CN1CCN(C2=Nc3ccccc3C(CC(=O)OCc3ccccc3)N2c2ccccc2)CC1` (stereo unspecified), 32.7%; to `CN1CCN(C2=Nc3ccccc3C(CC(=O)O)N2c2ccccc2)CC1` (stereo unspecified), 15%.
Turning to `COC(=O)CC1c2ccccc2N=C(N2CCOCC2)N1c1ccccc1` (stereo unspecified), the inhibition in assay [1] came to 14%.
With `COC(=O)CC1c2ccccc2N=C(N2CCCCC2)N1C1CCCCC1` (stereo unspecified), the inhibition in assay [1] is 27%.
Take `COC(=O)CC1c2ccccc2N=C(N2CCCCC2)N1c1ccccc1` (stereo unspecified): the inhibition in assay [1] stood at 11.5%; in assay [2], 18.3%. Also, the IC50 in assay [5] turned out to be 27.7 µM.

Source of the values: ChEMBL document CHEMBL1147453, “3,4-Dihydroquinazoline derivatives as novel selective T-type Ca2+ channel blockers” (Bioorg Med Chem Lett, 2004).
